MIC, survival and Survival data for 2 molecules are collected here from ChEMBL document CHEMBL1128448, “Synthesis and antifungal activity of new azole derivatives containing an N-acylmorpholine ring” (1995).

In brackets after ≈: the same amount, converted by molar mass.

In one test the test system is Nannizzia gypsea. Put plainly: In vitro evaluation of minimum inhibitory concentration against Microsporum gypseum 22. The format is functional. The gist of the method: (§1)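 Stocks are 800 μg/mL in 50% ethanol. Each plate gets 10 μL of inoculum at 10^5 cfu/mL. Incubation at 25 °C, 48 h for yeasts and 120 h for dermatophytes and molds. Organisms are ATCC strains or clinical isolates.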

In the next test the test system is Candida parapsilosis. Put plainly: In vitro evaluation of minimum inhibitory concentration against Candida parapsilosis 61. The format is functional. Put shortly: as §1
The next test concerns Rhodotorula mucilaginosa. Put plainly: In vitro evaluation of minimum inhibitory concentration against Rhodotorula rubra 16. The format is functional. Put shortly:
as §1

The next test deals with Candida tropicalis. Put plainly: In vitro evaluation of minimum inhibitory concentration against Candida tropicalis 2.11. The format is functional. The gist of the method: as §1
For the next test, the system named is Trichophyton benhamiae. Put plainly: In vitro evaluation of minimum inhibitory concentration against Trichophyton mentagrophytes 23. The format is functional, Arthroderma benhamiae. The gist of the method:
as §1

For a further test, the system named is Nakaseomyces glabratus. Put plainly: In vitro evaluation of minimum inhibitory concentration against Torulopsis glabrata 78. The format is functional. Put shortly: as §1
The subject of test [1] is Candida albicans. Put plainly: […] Evaluation of minimum inhibitory concentration against Candida albicans 60. Type of test: functional. The gist of the method:
as §1

The next test has as its system Aspergillus niger. Put plainly: In vitro evaluation of minimum inhibitory concentration against Aspergillus niger 18. Type of test: functional. The gist of the method: as §1
For test [2], the system named is Candida albicans. Put plainly: In vitro evaluation of minimum inhibitory concentration against Candida albicans 76. The format is functional. Put shortly: as §1
The next test concerns Aspergillus flavus. Put plainly: In vitro evaluation of minimum inhibitory concentration against Aspergillus flavus 19. The format is functional. Put shortly:
as §1

Another test has as its system Microsporum canis. Put plainly: In vitro evaluation of minimum inhibitory concentration against Microsporum canis 47. The format is functional. Put shortly: as §1
The next test deals with Pichia kudriavzevii. Put plainly: In vitro evaluation of minimum inhibitory concentration against Candida krusei 70. The format is functional. Put shortly:
as §1

In test [3] the test system is Meyerozyma guilliermondii. Put plainly: In vitro evaluation of minimum inhibitory concentration against Candida guilliermondii 26. Type of test: functional. The gist of the method:
as §1

In a further test the test system is Kluyveromyces marxianus. Put plainly: In vitro evaluation of minimum inhibitory concentration against Candida pseudotropicalis 13. The format is functional. The gist of the method: as §1
Another test concerns Trichophyton rubrum. Put plainly: In vitro evaluation of minimum inhibitory concentration against Trichophyton rubrum 90. The format is functional. Put shortly:
as §1

The subject of a further test is Aspergillus fumigatus. Put plainly: In vitro evaluation of minimum inhibitory concentration against Aspergillus fumigatus 33. The format is functional. Put shortly: as §1
The subject of test [4] is Candida albicans. Put plainly: […] Evaluation of minimum inhibitory concentration against Candida albicans 406. The format is functional. Put shortly: as §1
The subject of test [5] is Mus sp. Put plainly: In vivo evaluation of % survival rate after peroral administration on 7th day at dose 2.5 mg/kg. Type of test: functional. The settings on record: Mus sp., po.
Test [6] has as its system Mus sp. Put plainly: In vivo evaluation of % survival rate after peroral administration on 9th day at dose 1 mg/kg. As to conditions: route oral, 1 mg/kg. Type of test: functional.
The subject of test [7] is Mus sp. Put plainly: In vivo evaluation of % survival rate after peroral administration on 7th day at dose 1 mg/kg. The settings on record: route oral, 1 mg/kg. Type of test: functional.
The subject of test [8] is Mus sp. Put plainly: In vivo evaluation of % survival rate after peroral administration on 9th day at dose 2.5 mg/kg. The format is functional. As to conditions: Mus sp., po.
In test [9] the test system is Mus sp. Put plainly: In vivo evaluation of % survival rate after peroral administration on 3rd day at dose 2.5 mg/kg. As to conditions: Mus sp., po. Type of test: functional.
Test [10] relates to Mus sp. Put plainly: In vivo evaluation of % survival rate after peroral administration on 5th day at dose 2.5 mg/kg. The format is functional. The settings on record: Mus sp., po.

One may read the MIC as the least concentration at which growth counts as inhibited.

As for `CCC(C)n1ncn(-c2ccc(N3CCN(c4ccc(OC[C@H]5CO[C@](Cn6cncn6)(c6ccc(Cl)cc6Cl)O5)cc4)CC3)cc2)c1=O` (stereo not given in full) [ITRACONAZOLE], the MIC in the test with Nannizzia gypsea (Nannizzia gypsea, read-out: MIC) is 80 µg/mL (≈ 113 µM); in the test with Candida parapsilosis (Lodderomyces parapsilosis, read-out: MIC), 0.07 µg/mL (≈ 0.0992 µM); in the test on Rhodotorula mucilaginosa (Rhodotorula mucilaginosa, read-out: MIC) it was over 80 µg/mL; in the test on Candida tropicalis (Candida tropicalis, read-out: MIC) it was 20 µg/mL (≈ 28.3 µM); in the test with Trichophyton benhamiae (Trichophyton benhamiae, read-out: MIC), over 80 µg/mL; with Nakaseomyces glabratus (Nakaseomyces glabratus, read-out: MIC) it was over 80 µg/mL. Further, the minimal inhibitory concentration (MIC) against Candida albicans [1] was 0.07 µg/mL (≈ 0.0992 µM); in the test on Aspergillus niger (Aspergillus niger, read-out: MIC) it was over 80 µg/mL; in the test with Candida albicans [2] (Candida albicans, read-out: MIC), 0.63 µg/mL (≈ 0.893 µM); in the test on Aspergillus flavus (Aspergillus flavus, read-out: MIC), over 80 µg/mL; with Microsporum canis (Microsporum canis, read-out: MIC), 80 µg/mL (≈ 113 µM); in the test with Pichia kudriavzevii (Pichia kudriavzevii, read-out: MIC) it was 1.25 µg/mL (≈ 1.77 µM). In addition, the minimum inhibitory concentration (MIC) in [3] (Meyerozyma guilliermondii, read-out: MIC) was 0.15 µg/mL (≈ 0.213 µM); in the test on Kluyveromyces marxianus (Kluyveromyces marxianus, read-out: MIC) it was 80 µg/mL (≈ 113 µM); with Trichophyton rubrum (Trichophyton rubrum, read-out: MIC), 0.63 µg/mL (≈ 0.893 µM); with Aspergillus fumigatus (Aspergillus fumigatus, read-out: MIC), 0.15 µg/mL (≈ 0.213 µM); in the test with Candida albicans [4] it was under 0.03 µg/mL.

Consider `C[C@@H](NC(=O)c1ccc(C(F)(F)F)cc1)[C@](O)(Cn1cncn1)c1ccc(F)cc1F` (racemic), for which the MIC against Nannizzia gypsea was over 80 µg/mL; against Candida parapsilosis, 20 µg/mL (≈ 45.4 µM); in the test on Rhodotorula mucilaginosa, 2.5 µg/mL (≈ 5.68 µM); against Candida tropicalis, 80 µg/mL (≈ 182 µM); in the test with Trichophyton benhamiae it was over 80 µg/mL; in the test with Nakaseomyces glabratus, over 80 µg/mL. Moreover, the MIC in the test with Candida albicans [1] was 0.63 µg/mL (≈ 1.43 µM); in the test on Aspergillus niger, over 80 µg/mL; against Candida albicans [2] it was 80 µg/mL (≈ 182 µM); against Aspergillus flavus, over 40 µg/mL; with Microsporum canis it was over 80 µg/mL; with Pichia kudriavzevii it was over 80 µg/mL. The minimum inhibitory concentration (MIC) in test [3] is 2.5 µg/mL (≈ 5.68 µM); against Kluyveromyces marxianus, 40 µg/mL (≈ 90.8 µM); against Trichophyton rubrum, over 40 µg/mL; with Aspergillus fumigatus, over 80 µg/mL; against Candida albicans [4] it was 0.31 µg/mL (≈ 0.704 µM). Also, the survival at 2.5 mg/kg in the test with Mus sp. [5], with Mus sp. [8], in the test with Mus sp. [9] and in the test with Mus sp. [10] was 100% each time. In addition, the figures for the Survival in the test on Mus sp. [6] and in the test with Mus sp. [7] were 60% and 80%, respectively.
